The values below come from ChEMBL document CHEMBL1145097 (J Med Chem, 2003).

Some results are limits rather than exact numbers.

Series [1] in a line: LogD value was determined. As to conditions: octanol/water. Type of series: physicochemical. The method in brief: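 log D determined by an HPLC method.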
Series [2] deals with Metabotropic glutamate receptor 5 (Rattus norvegicus, UniProt P31424). Description: Tested for displacement of [3H]3-methoxy-5-(pyridin-2-ylethynyl) pyridine from Metabotropic glutamate receptor 5 in rat cortical membrane. Type of series: cell membranes. The essentials: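 Rat cortical membranes; displacement of [3H]-3-methoxy-5-(pyridin-2-ylethynyl)pyridine bound to native mGlu5. Geometric mean with standard deviation and number of replicates.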
Sequence of Metabotropic glutamate receptor 5 (Rattus norvegicus, UniProt P31424) (P31424 whole entry): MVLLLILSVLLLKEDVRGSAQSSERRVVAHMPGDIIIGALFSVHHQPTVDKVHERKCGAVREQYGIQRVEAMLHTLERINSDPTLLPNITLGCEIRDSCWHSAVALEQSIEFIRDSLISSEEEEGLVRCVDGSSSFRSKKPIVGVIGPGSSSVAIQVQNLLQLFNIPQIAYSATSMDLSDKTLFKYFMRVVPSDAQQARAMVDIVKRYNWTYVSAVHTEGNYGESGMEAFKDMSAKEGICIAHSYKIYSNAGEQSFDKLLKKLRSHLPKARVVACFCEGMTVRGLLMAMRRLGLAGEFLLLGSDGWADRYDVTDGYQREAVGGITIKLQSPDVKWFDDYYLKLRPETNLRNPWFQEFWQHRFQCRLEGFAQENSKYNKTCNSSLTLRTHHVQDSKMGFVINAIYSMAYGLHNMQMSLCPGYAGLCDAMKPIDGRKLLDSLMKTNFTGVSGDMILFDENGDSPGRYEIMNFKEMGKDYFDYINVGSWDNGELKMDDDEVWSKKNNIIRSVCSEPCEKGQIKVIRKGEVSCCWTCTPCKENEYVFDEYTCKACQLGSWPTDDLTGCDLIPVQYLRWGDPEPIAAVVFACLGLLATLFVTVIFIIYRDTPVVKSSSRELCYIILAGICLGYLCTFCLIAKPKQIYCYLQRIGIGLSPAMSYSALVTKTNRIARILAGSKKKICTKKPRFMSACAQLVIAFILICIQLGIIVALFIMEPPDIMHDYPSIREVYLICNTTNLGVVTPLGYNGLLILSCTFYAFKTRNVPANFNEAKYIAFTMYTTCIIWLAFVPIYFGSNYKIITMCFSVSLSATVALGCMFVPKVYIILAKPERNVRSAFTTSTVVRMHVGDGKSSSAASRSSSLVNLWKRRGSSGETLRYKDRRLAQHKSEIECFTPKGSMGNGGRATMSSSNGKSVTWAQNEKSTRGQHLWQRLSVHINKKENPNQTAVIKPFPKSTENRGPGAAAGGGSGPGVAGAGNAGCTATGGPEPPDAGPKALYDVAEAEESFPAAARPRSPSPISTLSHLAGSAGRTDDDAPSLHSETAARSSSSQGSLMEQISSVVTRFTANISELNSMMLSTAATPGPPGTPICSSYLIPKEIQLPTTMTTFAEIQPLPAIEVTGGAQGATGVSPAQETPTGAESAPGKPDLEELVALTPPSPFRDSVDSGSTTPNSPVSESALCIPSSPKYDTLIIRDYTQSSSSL
(In general: In a radioligand displacement assay an active substance lowers the binding of a labelled ligand.)

The target in series [3] is Metabotropic glutamate receptor 5 (Homo sapiens, UniProt P41594). Description: Tested in vitro against human recombinant Metabotropic glutamate receptor 5 stably expressed in LtK cells by [Ca2+] flux assay using glutamate as agonist.
Sequence of Metabotropic glutamate receptor 5 (Homo sapiens, UniProt P41594) (P41594 whole entry): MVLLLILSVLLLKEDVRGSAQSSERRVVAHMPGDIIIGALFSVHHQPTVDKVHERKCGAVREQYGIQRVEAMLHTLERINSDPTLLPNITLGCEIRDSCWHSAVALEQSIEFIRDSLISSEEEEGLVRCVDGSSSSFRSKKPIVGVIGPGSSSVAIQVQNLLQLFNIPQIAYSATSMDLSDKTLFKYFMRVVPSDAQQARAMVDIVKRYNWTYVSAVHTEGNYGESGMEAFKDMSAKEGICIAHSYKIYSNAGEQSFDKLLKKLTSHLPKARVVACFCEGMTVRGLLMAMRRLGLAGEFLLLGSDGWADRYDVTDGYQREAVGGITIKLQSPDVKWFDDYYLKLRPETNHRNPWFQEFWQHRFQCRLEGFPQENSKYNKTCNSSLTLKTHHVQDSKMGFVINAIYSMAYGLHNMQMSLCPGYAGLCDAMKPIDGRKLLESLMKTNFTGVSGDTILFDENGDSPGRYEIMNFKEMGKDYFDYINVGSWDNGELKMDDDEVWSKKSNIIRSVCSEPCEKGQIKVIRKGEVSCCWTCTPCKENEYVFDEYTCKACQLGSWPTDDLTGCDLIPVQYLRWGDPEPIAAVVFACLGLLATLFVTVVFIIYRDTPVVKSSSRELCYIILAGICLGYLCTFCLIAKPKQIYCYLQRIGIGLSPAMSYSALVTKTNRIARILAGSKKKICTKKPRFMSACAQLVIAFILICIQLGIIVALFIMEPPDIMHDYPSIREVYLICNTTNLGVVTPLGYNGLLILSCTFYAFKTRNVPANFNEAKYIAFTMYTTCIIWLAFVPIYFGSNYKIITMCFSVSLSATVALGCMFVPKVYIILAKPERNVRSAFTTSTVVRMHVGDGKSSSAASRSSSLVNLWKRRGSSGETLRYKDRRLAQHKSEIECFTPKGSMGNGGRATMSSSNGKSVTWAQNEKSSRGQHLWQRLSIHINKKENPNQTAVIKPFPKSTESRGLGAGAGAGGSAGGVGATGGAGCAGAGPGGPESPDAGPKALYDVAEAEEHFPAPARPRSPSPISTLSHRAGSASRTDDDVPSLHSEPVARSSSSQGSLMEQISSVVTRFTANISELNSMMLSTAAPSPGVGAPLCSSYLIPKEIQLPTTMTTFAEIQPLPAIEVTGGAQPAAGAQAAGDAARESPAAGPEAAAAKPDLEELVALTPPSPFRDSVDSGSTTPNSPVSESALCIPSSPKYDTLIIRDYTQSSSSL
The subject of series [4] is Rattus norvegicus. Description: (§1) Amount in vivo in rat plasma after intraperitoneal dose of 3 mg/Kg. In kind it is ADME, organism-based. As to conditions: ip, read-out: Plasma level. The essentials:
(§2)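 Rats given 3 mg/kg ip; brain (hippocampus) and plasma drug levels measured 1 h after dosing. Mean ± SEM, n = rats per group.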

Series [5] relates to Rattus norvegicus. Description: Amount in vivo in rat brain after intraperitoneal dose of 3 mg/Kg. In kind it is ADME, organism-based. As to conditions: ip, read-out: Brain level. The method in brief:
as §2

For series [6], the target named is Metabotropic glutamate receptor 1 (Homo sapiens, UniProt Q13255). Description: Tested for in vitro antagonistic activity against Metabotropic glutamate receptor 1. In kind it is functional. The method in brief:
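Ca2+ flux assay at mGlu1a, with compounds tested in both agonist and antagonist modes. Initial screen at 10 µM; concentration-response curves generated where inhibition was seen.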

For series [7], the target named is T1, Amine oxidase [flavin-containing] A (Mus musculus, UniProt Q64133).
T1 sequence (Q64133 whole entry): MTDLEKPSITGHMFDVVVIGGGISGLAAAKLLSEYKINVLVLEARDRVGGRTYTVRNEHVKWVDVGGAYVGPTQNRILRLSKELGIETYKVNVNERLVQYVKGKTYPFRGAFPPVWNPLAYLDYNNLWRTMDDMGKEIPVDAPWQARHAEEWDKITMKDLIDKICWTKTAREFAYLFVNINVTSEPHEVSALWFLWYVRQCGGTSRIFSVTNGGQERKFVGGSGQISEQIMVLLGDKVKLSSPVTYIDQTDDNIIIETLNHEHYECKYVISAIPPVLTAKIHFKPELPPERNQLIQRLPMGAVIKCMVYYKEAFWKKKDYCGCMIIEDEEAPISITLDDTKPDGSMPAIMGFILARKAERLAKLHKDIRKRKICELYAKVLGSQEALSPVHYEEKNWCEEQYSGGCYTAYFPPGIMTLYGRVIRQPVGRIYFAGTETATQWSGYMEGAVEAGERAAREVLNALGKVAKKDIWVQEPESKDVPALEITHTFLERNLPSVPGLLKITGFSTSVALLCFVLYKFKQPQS
Description: Tested for in vitro antagonistic activity against Monoamine oxidase A. Type of series: functional. The method in brief:
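Displacement of [125I]RTI-55 binding at MAOA. IC50 given with range in parentheses. Initial screen at 10 µM, followed by concentration-response curves where inhibition was detected.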

The target in series [8] is T2, Glutamate receptor ionotropic, NMDA 2B (Homo sapiens, UniProt Q05586+Q13224). Description: Tested for in vitro antagonistic activity against recombinant human N-methyl-D-aspartate glutamate receptor 2B. Type of series: functional. The method in brief:
(§3)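 Cell line stably expressing recombinant human NR1A/2B NMDA receptors. Inhibition of NMDA/glycine-evoked rise in intracellular Ca2+. Six-point concentration-response curve with 8-22 cells per concentration.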

For series [9], the system named is Rattus norvegicus. Description: In vivo intraperitoneal effective dose to block fear conditioning in rats was determined by FPS (fear potentiated startle) model of anxiety. As to conditions: ip. In kind it is functional. The essentials:
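Fear-potentiated startle anxiety model in rats. Compound given ip and measurement taken 1 h after administration. 8 rats/group. ED50 reported as mean, with ED50 values from individual experiments (95% confidence interval).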

For series [10], the system named is Rattus norvegicus. Description: Amount in vivo in rat cerebrospinal fluid (CSF) after oral dose of 30 mg/Kg. As to conditions: read-out: CSF levels.
A short description of series [11]: as §1. In kind it is ADME, organism-based. As to conditions: ip, read-out: Plasma level. The essentials: as §2
Series [12] addresses T1, Amine oxidase [flavin-containing] A. Description: Tested for in vitro antagonistic activity against Monoamine oxidase. Type of series: functional. The method in brief:
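Radioligand displacement of [125I]RTI-55 ([125I]methyl (1R,2S,3S,5S)-3-(4-iodophenyl)-8-methyl-8-azabicyclo[3.2.1]octane-2-carboxylate) from MAO-A. Compounds were first screened at 10 µM.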

The target of series [13] is T2, Glutamate receptor ionotropic, NMDA 2B. Description: Tested for in vitro antagonistic activity against human N-methyl-D-aspartate glutamate receptor 2B. In kind it is functional. The essentials:
as §3

Sequence of Metabotropic glutamate receptor 1 (Q13255 whole entry): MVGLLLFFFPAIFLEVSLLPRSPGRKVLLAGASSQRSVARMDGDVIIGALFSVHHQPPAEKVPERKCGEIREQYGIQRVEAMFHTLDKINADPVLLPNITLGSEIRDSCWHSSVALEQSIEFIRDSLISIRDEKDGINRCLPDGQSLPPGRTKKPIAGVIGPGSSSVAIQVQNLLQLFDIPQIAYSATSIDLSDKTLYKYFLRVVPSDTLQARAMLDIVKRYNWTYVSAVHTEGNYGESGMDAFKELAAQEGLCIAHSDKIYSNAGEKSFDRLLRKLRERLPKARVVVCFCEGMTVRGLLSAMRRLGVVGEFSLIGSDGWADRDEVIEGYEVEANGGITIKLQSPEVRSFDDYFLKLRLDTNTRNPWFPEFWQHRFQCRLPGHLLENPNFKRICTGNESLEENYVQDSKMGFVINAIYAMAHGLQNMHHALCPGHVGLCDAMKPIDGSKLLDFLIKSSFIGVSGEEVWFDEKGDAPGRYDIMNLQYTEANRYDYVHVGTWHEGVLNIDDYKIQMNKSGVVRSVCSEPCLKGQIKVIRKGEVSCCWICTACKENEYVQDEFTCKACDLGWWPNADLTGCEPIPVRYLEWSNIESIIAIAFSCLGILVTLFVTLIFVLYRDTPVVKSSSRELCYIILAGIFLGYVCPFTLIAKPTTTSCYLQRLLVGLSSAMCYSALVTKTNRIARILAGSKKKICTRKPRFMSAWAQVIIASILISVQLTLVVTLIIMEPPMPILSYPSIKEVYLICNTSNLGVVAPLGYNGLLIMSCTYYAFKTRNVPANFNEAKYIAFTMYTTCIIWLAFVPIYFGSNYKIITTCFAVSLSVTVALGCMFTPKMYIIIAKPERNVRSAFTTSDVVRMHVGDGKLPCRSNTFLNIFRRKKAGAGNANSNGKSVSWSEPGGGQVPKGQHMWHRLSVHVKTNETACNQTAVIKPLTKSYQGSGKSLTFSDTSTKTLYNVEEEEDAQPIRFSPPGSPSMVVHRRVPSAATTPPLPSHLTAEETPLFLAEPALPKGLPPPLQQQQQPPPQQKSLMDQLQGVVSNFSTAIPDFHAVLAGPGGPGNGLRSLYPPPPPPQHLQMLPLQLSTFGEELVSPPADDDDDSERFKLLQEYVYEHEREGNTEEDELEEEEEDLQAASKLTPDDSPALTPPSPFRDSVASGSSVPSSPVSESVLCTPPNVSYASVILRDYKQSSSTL
T2 sequence (Q13224 whole entry, one chain of several): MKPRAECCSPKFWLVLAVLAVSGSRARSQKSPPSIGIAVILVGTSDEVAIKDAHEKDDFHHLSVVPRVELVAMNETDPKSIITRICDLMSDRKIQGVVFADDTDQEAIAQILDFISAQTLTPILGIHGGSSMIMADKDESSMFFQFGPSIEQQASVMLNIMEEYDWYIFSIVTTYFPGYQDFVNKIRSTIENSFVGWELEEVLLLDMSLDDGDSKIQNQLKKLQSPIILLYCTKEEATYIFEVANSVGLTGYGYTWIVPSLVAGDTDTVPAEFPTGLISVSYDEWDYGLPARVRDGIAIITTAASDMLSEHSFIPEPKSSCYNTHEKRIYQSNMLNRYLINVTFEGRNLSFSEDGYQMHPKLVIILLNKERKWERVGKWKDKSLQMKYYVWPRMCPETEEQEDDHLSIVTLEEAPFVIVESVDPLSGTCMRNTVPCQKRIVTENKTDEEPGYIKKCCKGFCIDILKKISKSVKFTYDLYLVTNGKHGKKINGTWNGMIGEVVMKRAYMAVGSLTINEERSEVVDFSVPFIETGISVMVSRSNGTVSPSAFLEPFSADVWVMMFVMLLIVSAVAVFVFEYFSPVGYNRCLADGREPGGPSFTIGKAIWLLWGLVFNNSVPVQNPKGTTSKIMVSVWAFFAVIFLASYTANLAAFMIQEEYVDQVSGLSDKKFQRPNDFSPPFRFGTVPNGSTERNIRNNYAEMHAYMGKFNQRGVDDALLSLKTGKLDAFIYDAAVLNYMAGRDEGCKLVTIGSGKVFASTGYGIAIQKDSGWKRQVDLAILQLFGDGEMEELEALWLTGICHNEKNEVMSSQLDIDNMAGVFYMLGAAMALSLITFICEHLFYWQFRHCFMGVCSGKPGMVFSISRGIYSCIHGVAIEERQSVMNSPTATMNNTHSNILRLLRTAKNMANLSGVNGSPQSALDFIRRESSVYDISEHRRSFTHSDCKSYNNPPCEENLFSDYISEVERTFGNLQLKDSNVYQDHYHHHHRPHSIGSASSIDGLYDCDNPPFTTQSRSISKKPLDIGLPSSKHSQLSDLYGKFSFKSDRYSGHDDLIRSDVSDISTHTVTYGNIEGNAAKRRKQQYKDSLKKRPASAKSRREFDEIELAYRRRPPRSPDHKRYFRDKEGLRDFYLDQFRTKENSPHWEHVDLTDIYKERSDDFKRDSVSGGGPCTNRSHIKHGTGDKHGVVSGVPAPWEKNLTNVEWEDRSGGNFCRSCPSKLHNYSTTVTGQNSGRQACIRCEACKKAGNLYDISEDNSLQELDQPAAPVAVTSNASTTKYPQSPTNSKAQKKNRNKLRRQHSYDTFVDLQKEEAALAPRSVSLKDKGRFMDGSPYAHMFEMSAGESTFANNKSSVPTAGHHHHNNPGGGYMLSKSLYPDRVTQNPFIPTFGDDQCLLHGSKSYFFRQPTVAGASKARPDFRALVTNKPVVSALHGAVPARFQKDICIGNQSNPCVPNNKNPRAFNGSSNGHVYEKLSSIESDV

On to `C(#Cc1cscn1)c1ccccc1`, for which the logD in series [1] stood at 2.6. For the same molecule, in series [2], the inhibition constant Ki turned out to be 0.142 µM. The IC50 in [3] came out at 0.097 µM.
Take `Cc1nc(C#Cc2cccnc2)cs1`: the concentration came to 1.2 µM in the series with Rattus norvegicus [4], 1.4 µM with Rattus norvegicus [5] and 1 µM with Rattus norvegicus [10]. This molecule also registered a logD in series [1] of 2.1. Moreover, the IC50 is more than 100 µM in series [6], 30 µM in [7] and more than 300 µM in series [8]. Moreover, in the series on Rattus norvegicus [9], the ED50 was 1 mg/kg.
In series [1], `C(#Cc1nccs1)c1ccccc1` displayed a log distribution coefficient (logD) of 3.2. In series [2], this molecule returned an inhibition constant Ki of 0.153 µM. Moreover, the IC50 in series [3] is 0.081 µM.
`Cc1nc(C#Cc2ccccc2)cs1`: the pH-dependent lipophilicity (logD) in series [1] was 3.3. For the same molecule, the Ki in series [2] was found to be 0.006 µM. In [3], the IC50 came to 0.006 µM.
`Cc1csc(C#Cc2ccccc2)n1` showed a log distribution coefficient (logD) in series [1] of 2.6. The molecule also had an inhibitory constant (Ki) in [2] of 0.032 µM. Further, in series [3], the half-inhibitory concentration (IC50) was determined as 0.013 µM.
Turning to `Cc1cccc(C#Cc2ccccc2)n1`, the figures for the concentration (in series [11]; in the series on Rattus norvegicus [5]; in the series with Rattus norvegicus [10]) were 0.39 µM, 0.83 µM and 0.21 µM, respectively. Moreover, in [1], the logD is 3.5. The figures for the IC50 in series [6], in series [12] and in [13] were more than 100 µM, 8 µM and 18 µM, respectively. The ED50 in the series on Rattus norvegicus [9] was 5 mg/kg.
As for `Cc1nc(C#Cc2ccncc2)cs1`, in series [1], the logD came to 2.1. Further, the affinity in [2], expressed as Ki, was 0.214 µM. Besides, the 50% inhibitory concentration (IC50) in [3] was determined as 0.122 µM.
The molecule `Cc1nc(C#Cc2ccccn2)cs1` returned a pH-dependent lipophilicity (logD) in [1] of 1.9. Moreover, in [2], affinity was put at a Ki of 0.048 µM. Besides, the IC50 in [3] is 0.053 µM.

The logD is the decadic logarithm of the distribution of all forms, ionised or not, between an organic phase and buffer at a given pH. Low readings indicate lower lipophilicity, high ones higher lipophilicity. One may read the Ki as the dissociation constant of the complex between target and ligand, obtained from inhibition or displacement. Read a low Ki as tighter binding. For orientation: IC50 means the concentration needed to halve the response being measured. Usually ED50 stands for the dose at which the effect has come halfway, by size or by number of responders.
